Assay results reported in ChEMBL document CHEMBL1132413, “Mechanism-based competitive inhibitors of glyoxalase I: intracellular delivery, in vitro antitumor activities, and stabilities in human serum and mouse serum” (J Med Chem, 1999).

Experiments:
L1210 [1] = experiment: The compound was tested […] for 100% growth inhibition against L1210 murine leukemia cells.; assay type: functional, Mus musculus
Summary of the method: (§1)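 L1210 leukemia cells in log growth were seeded at 5000 cells/well in RPMI 1640 with 10% heat-inactivated FCS and gentamycin at 37 °C under 5% CO2. At least five concentrations spanning the GI50 were tested in triplicate for 48 h, with ester replenished at 0, 12, 24 and 36 h. Washed cells were Coulter-counted. PG = 100×(test−tzero)/(ctrl−tzero). TGI is 100% growth inhibition and GI50 is 50%. Mean ± SD comes from independent experiments.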

[2] = system: Glyoxalase I (Homo sapiens); experiment: The compound was tested for inhibitory activity against human glyoxalase I.
B16 [3] = experiment: The compound was tested […] for 100% growth inhibition against B16 melanoma cells.; assay type: functional, Mus musculus
Summary of the method: (§2)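 B16 melanotic melanoma cells in log growth were plated at 5000 cells/well in RPMI 1640 with 10% heat-inactivated FCS and gentamycin at 37 °C under 5% CO2. Cells were exposed for 48 h to at least five drug concentrations, in triplicate, with fresh diethyl ester added at 0, 12, 24 and 36 h. Cells were trypsinized and counted on a Coulter counter. Percentage growth was calculated NCI-style against time-zero and no-drug controls. TGI is 100% growth inhibition and GI50 is 50%. Mean ± SD comes from separate experiments.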

B16 [4] = experiment: The compound was tested […] for 50% growth inhibition against B16 melanoma cells.; assay type: functional, Mus musculus; summary of the method: as §2
[5] = system: Glyoxalase I (Homo sapiens); experiment: The compound was tested for inhibitory activity against human glyoxalase I.; remark: listed apart in the source
L1210 [6] = experiment: The compound was tested […] for 50% cell killing against L1210 murine leukemia cells.; assay type: functional, Mus musculus
Summary of the method: (§3)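 Cultured cells, not in vivo: log-phase cells seeded at 5000 cells/well in RPMI 1640/10% heat-inactivated FCS with gentamycin, 37 °C, 5% CO2. Exposed 48 h to at least five diethyl ester concentrations in triplicate, with fresh ester added at 0, 12, 24 and 36 h. B16 cells were trypsinised and L1210 cells washed. Counted by Coulter counter, viability by trypan blue. LC50 = concentration giving 50% cell killing.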

B16 [7] = experiment: The compound was tested […] for 50% cell killing against B16 melanoma cells.; assay type: functional, Mus musculus; summary of the method: as §3
L1210 [8] = experiment: The compound was tested […] for 50% growth inhibition against L1210 murine leukemia cells.; assay type: functional, Mus musculus; summary of the method: as §1
[9] = system: Glyoxalase I (Homo sapiens); experiment: The compound was tested for inhibitory activity against human glyoxalase I.; remark: listed apart in the source

Row | SMILES | TGI (L1210 [1]) [µM] | Ki [2] [µM] | TGI (B16 [3]) [µM] | GI50 (B16 [4]) [µM] | Ki [5] [µM] | LC50 (L1210 [6]) [µM] | LC50 (B16 [7]) [µM] | GI50 (L1210 [8]) [µM] | Ki [9] [µM]
1 | CCOC(=O)CNC(=O)[C@@H](CSCc1ccc(Br)cc1)NC(=O)CCC(N)C(=O)OCC (some centres not stated) | 11 | 0.17 | 23 | 14 | 0.17 | 26 | 56 | 7 | 
2 | CCOC(=O)CNC(=O)C(CSC(=O)N(O)c1ccc(Cl)cc1)NC(=O)CCC(N)C(=O)OCC.Cl (configuration not stated) | 27 | 0.046 | ~23 | 15 | 0.046 | 54 | ~47 | 7 | 
3 | CCOC(=O)CNC(=O)C(CSC(=O)N(O)c1ccccc1)NC(=O)CCC(N)C(=O)OCC.Cl (configuration not stated) | 135 |  | >100 | >100 | 0.16 | 271 | >100 | 84 | 0.16
4 | CCOC(=O)CNC(=O)C(CSC(=O)N(O)c1ccc(Br)cc1)NC(=O)CCC(N)C(=O)OCC.Cl (configuration not stated) | 7 | 0.014 | 33 | 11 | 0.014 | 17 | 54 | 3 | 
